Most compounds without a hit are left out; they make up all but 2.3% or so of the library.
TRPC4 act: opens the mouse TRPC4 cation channel; Q9QUQ5; HEK293 TRPC4beta/mu-opioid, Fluo4 calcium fluorescence; stronger effect = higher value; B-score at 10 µM; 0.49% of 310,000 active; AID 2237;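 active = B-score above 5 SD of library B-scores, and initial fluorescence ratio not above library mean plus 5 SD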;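 also: positive B-score marks a calcium rise read as TRPC4 activation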
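Assay system: HEK293 stable line with TRPC4beta plus mu-opioid receptor. Times: dye 45 min RT, read 110 s. Measured by: kinetic Fluo4 calcium fluorescence. Measure: B score of integrated ratio. Controls: assay buffer as low control, maximal DAMGO as high control.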
TRPC6 inhibitor: inhibitors of mouse TRPC6 channel; B-score at 10 µM; AID 2553; Q61143; HEK293-TRPC6, membrane potential dye, ACh-evoked depolarization; stronger effect = lower value; 1.1% of 310,000 active;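 active = B-score under library mean minus 3 SD, initial fluorescence not abnormally high, positive integrated signal ratio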;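 also: B-score derived from integrated fluorescence ratio over the kinetic read; more negative B-score means stronger inhibition of depolarization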
Target sequence (Q61143 whole entry, looked up): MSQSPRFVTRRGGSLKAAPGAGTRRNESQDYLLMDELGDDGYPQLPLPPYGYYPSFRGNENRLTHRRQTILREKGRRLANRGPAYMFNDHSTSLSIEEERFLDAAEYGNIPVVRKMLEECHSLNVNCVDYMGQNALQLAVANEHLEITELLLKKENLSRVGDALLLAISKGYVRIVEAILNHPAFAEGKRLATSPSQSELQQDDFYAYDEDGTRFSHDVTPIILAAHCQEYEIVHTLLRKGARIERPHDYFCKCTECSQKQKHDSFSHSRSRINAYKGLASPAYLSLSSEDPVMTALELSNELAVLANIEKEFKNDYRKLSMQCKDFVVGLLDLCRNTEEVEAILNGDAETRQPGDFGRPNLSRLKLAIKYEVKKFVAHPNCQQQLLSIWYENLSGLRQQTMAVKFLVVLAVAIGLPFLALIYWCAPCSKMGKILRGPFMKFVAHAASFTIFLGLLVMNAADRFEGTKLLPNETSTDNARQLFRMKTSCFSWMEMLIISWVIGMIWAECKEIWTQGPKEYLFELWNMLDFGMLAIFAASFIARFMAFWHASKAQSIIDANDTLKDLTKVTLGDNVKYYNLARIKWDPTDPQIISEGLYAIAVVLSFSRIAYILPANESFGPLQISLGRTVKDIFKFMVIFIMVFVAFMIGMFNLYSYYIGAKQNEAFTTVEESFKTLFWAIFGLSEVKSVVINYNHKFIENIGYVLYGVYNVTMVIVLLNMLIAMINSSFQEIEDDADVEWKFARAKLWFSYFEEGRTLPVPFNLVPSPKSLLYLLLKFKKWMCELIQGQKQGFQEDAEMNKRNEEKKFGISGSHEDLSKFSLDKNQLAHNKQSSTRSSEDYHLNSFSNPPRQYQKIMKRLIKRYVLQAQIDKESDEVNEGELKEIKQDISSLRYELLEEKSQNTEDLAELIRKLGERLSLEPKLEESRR
TRPC4 PAM: TRPC4 (mouse) allosteric potentiation. HEK293 TRPC4beta/mu-opioid, DAMGO EC20, Fluo-4 Ca2+ flux; stronger effect = higher value. B-score at 10 µM. 0.42% of 310,000 active. AID 2227;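 active = B-score of calcium response area above 5 SD of library B-scores, with initial fluorescence ratio within 5 SD of library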;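 also: B-score of integrated fluorescence ratio over time as area under calcium response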
TRPC4 block: TRPC4 (mouse) channel inhibition | Q9QUQ5 | HEK293 TRPC4beta/mu-opioid, DAMGO-evoked Fluo4 calcium flux; stronger effect = lower value | B-score at 10 µM | 0.39% of 300,000 active;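 active = B-score over 3 SD under the library average, no early fluorescence shift, positive overall ratio signal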
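Test system – stable TRPC4beta/mu-opioid receptor HEK293 cells · Probe or stimulus – DAMGO, a submaximal dose followed by a maximal one · Dosing – one concentration per compound · Signal – Fluo4 calcium fluorescence by kinetic imaging, 5 s 1 Hz baseline · Evaluation – per-well B score of integrated baseline-normalized Fluo4 ratio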
TRPC6 act: mouse TRPC6 channel activation. Q61143. HEK293-TRPC6 membrane potential dye fluorescence; stronger effect = higher value. B-score at 10 µM. 0.13% of 310,000 active;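 active = B-score of the integrated fluorescence ratio above library mean plus 3 SD, and starting fluorescence ratio within library mean plus 5 SD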;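 also: higher score means more depolarization so channel activation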
TRPC4 spec 2: second check of whether TRPC6 inhibitors also affect mouse TRPC4 | shares compounds with TRPC6 inhibitor | HEK293 TRPC4/MOR, membrane potential dye fluorescence; channel activated by saturating DAMGO dose | inhibition, % at 10 µM | 42% of 920 active;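 active = compounds whose fluorescence signal differed from control wells by over 3 SD, either direction, in both duplicate plates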
TRPC4 spec: mouse TRPC4 off-target activity of TRPC6 inhibitors; shares compounds with TRPC6 inhibitor; HEK293 TRPC4/mu-opioid, membrane potential fluorescence; activity change, negative = inhibition, % at 10 µM; 61% of 920 active;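 active = rise or fall in signal beyond 3 SD of buffer-only wells in both replicate plates, either sign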;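 also: integrated kinetic ratio of fluorescence range over baseline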
HEK293 MPD ctr 2-1: parental HEK293 nonspecific activity of TRPC6 inhibitors, second screen | 31% of 920 active | parental HEK293 membrane potential dye fluorescence; maximal acetylcholine challenge after compound addition | shares compounds with TRPC6 inhibitor | signal change vs control, % at 10 µM;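 active = membrane potential signal moving either way by over 3 SD of the maximum-effect control, in both duplicate plates, meaning non-specific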
HEK293 MPD ctr-1: parental HEK293 nonspecific activity of TRPC6 inhibitors | 60% of 920 active | shares compounds with TRPC6 inhibitor | parental HEK293 membrane potential dye fluorescence | membrane potential signal change, % at 10 µM;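 active = membrane potential signal shifting up or down by more than 3 SD of buffer-only wells, on both duplicate plates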
HEK293 MPD ctr-2: checks TRPC6 modulator effects in parental HEK293 cells; shares compounds with TRPC6 inhibitor; membrane potential signal change, % at 10 µM; 51% of 2,400 active; membrane potential dye fluorescence; AID 488924;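 active = membrane potential signal moves up or down beyond 5 SD from buffer-only wells, on both duplicate plates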
HEK293 MPD ctr 2-2: second counter-screen for TRPC6 modulators: effect in parental HEK293 cells; shares compounds with TRPC6 inhibitor; membrane potential dye fluorescence; after compound, maximal acetylcholine stimulation; inhibition, % at 10 µM; 14% of 2,400 active;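 active = membrane potential signal drops by more than 5 SD from the mean control signal, in both duplicate plates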;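 also: plate controls were acetylcholine ECmax control wells for no effect and buffer only wells for full effect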
TRPC4 ctr mod: mouse TRPC4 off-target activity of TRPC6 modulators; shares compounds with TRPC6 inhibitor; HEK293 TRPC4/mu-opioid, membrane potential fluorescence; percent change from control (negative = decrease, positive = increase), % at 10 µM; 69% of 2,400 active;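 active = membrane potential signal moved up or down beyond 5 SD of buffer control wells, in both duplicate plates, actives on both sides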;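 also: plate controls were assay buffer wells for no effect and DAMGO maximal-effect wells for full effect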
TRPC4 ctr inh 2: second selectivity test of TRPC6 modulators against mouse TRPC4 | 55% of 2,400 active | shares compounds with TRPC6 inhibitor | inhibition, % at 10 µM | HEK293 TRPC4/mu-opioid, membrane potential dye fluorescence; stimulated with maximal-effect DAMGO;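 active = drop in membrane potential signal beyond 5 SD of the control wells in both duplicate plates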;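 also: TRPC4 counter screen for TRPC6 hits run under conditions tuned for TRPC6 not TRPC4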
TRPC6 block conf: mouse TRPC6 inhibitor confirmation | shares compounds with TRPC6 inhibitor | HEK293-TRPC6, membrane potential dye, ACh-evoked depolarization | inhibition, % at 10 µM | 43% of 3,300 active | AID 488960;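 active = fluorescence ratio falls more than 5 SD below the full-stimulation control mean, in both duplicate runs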;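 also: integrated fluorescence ratio of peak minus minimum over baseline after agonist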
TRPC6 act conf: confirmation of mouse TRPC6 activators; shares compounds with TRPC6 inhibitor; HEK293-TRPC6 membrane potential dye fluorescence, FDSS; activation, % at 10 µM; 11% of 2,800 active; AID 488961;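 active = ratio signal rise beyond 5 SD above unstimulated control wells' mean, seen in both duplicate runs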;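 also: plate controls were buffer EC0 wells for no effect and acetylcholine ECmax response for full effect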
The depositor's hits bear a star; i = inactive; . = not tested or not shown; + = active, no number.

SMILES	TRPC4 act	TRPC6 inhibitor	TRPC4 PAM	TRPC4 block	TRPC6 act	HEK293 MPD ctr-2	HEK293 MPD ctr 2-2	TRPC4 ctr mod	TRPC4 ctr inh 2	TRPC6 block conf	TRPC6 act conf	others
COc1cc(OC)c2c(-c3ccccc3)cc(=O)oc2c1C(CCN1CCCC(C)C1)c1ccc(N(C)C)cc1 (stereo unspecified)	i	-5.9*	i	i	i	i	i	i	69%*	40%*	i
NCC12CC3CC(C1)CC(c1ccc(Br)cc1)(C3)C2	i	-8.6*	i	i	i	.	.	.	.	62%*	i	TRPC4 spec 2=44%*;TRPC4 spec=-10%*;HEK293 MPD ctr 2-1=i;HEK293 MPD ctr-1=-178%*
CSc1ccc(C(=O)C2CCCN(Cc3ccc(N4CCNC4=O)cc3)C2)cc1 (stereo unspecified)	i	-5.8*	i	i	i	i	i	i	88%*	55%*	i
CC(=O)N1CCN(C2=Nc3cccc4cccc2c34)CC1	i	-8.1*	i	i	i	-226%*	i	-97%*	48%*	57%*	i
COc1cccc(NC(=O)c2cc([N+](=O)[O-])ccc2N2CCN(C)CC2)c1	i	i	i	i	i	.	.	.	.	.	.
C#CC[N+](C)(C)CCCCCCCCCC	i	i	i	i	i	.	.	.	.	.	.
O=C(COc1ccccc1)N1c2ccccc2Sc2ccccc21	i	i	i	i	i	.	.	.	.	.	.
CN(C)C=NCCn1c(N2CCOCC2)nc2c1c(=O)n(C)c(=O)n2C	i	-7.1*	i	i	i	-274%*	i	-44%*	35%*	i	i
Cc1ccc(NC(=O)NC2CC(=O)N(c3ccc4c(c3)OCCO4)C2)c(C)c1 (stereo unspecified)	i	i	i	i	i	.	.	.	.	.	.
CC(=O)c1c(N2CCC(C(N)=O)CC2)nc(=S)n(-c2ccccc2)c1C	i	i	i	i	i	.	.	.	.	.	.
Cc1onc(-c2c(Cl)cccc2Cl)c1C(=O)N1CCc2ccccc21	i	-5.1*	i	i	i	i	i	12%*	i	i	i
CN1/C(=C\C=O)C(C)(C)c2ccccc21	i	i	i	i	i	.	.	.	.	.	.
CCOC(=O)c1cnc2ccc(C)cc2c1NCCO	i	-8.2*	i	i	i	.	.	.	.	i	i	TRPC4 spec 2=i;TRPC4 spec=-12%*;HEK293 MPD ctr 2-1=6.5%*;HEK293 MPD ctr-1=-279%*
CCN(CC)CC#CCC(O)(c1ccccc1)C1CCCC1 (stereo unspecified)	i	-6.5*	i	i	i	156%*	100%*	30%*	i	75%*	.
Cc1ccc(C#CC[N+]2(CC#Cc3ccc(C)cc3)CCCCC2)cc1	i	-5.4*	i	i	i	92%*	i	17%*	i	44%*	.
COc1ccc(C2=NCCc3cc(OC)c(OC)cc32)cc1OC	i	-7.4*	i	i	i	-410%*	i	-70%*	62%*	63%*	i
O=C(c1c(F)cccc1F)N1CCCc2ccccc21	i	i	i	i	i	.	.	.	.	.	.
O=C1/C(=C\c2cc(Cl)c(O)c(Cl)c2)SC(=S)N1Cc1ccccc1	97*	i	35*	i	152*	+	i	538%*	i	i	594%*
NC(=O)c1cc(S(=O)(=O)Nc2ccc(OC(F)(F)F)cc2)cs1	i	i	i	i	i	.	.	.	.	.	.
NC(=O)C[n+]1cccc(CNC(=O)c2ccc(OC(F)F)cc2)c1	i	i	i	i	i	.	.	.	.	.	.
CCOC(=O)c1c(CSc2ccsc2)n(C)c2cc(Br)c(O)c(CN(C)C)c12	i	i	i	i	i	.	.	.	.	.	.
O=c1c2ccccc2sc2ccc(NCCCN3CCOCC3)cc12	i	i	i	i	34*	940%*	i	190%*	80%*	.	365%*
O=C(OCc1csc(-c2ccccc2)n1)c1ccc(O)cc1	i	-10*	i	i	i	.	.	.	.	73%*	.	TRPC4 spec 2=i;TRPC4 spec=-9.2%*;HEK293 MPD ctr 2-1=i;HEK293 MPD ctr-1=i
CCCC(=O)NC(c1ccc2c(c1)OCO2)c1cc(Cl)c2cccnc2c1O (stereo unspecified)	i	-5.8*	i	i	i	118%*	i	i	i	i	i
CC(Oc1ccc(Cl)cc1Cl)c1nc(-c2ccc(NC(=O)c3cccnc3)cc2)no1 (stereo unspecified)	i	i	i	i	i	.	.	.	.	.	.
Cc1ccc(C)c(OC(=O)c2cccnc2Cl)c1C	i	-6.2*	i	i	i	i	i	i	i	i	i
Cc1cc(C)c(NC2=NCC(=O)N2C2CCCCC2)c(C)c1	i	i	i	i	i	.	.	.	.	.	.

High-throughput results: PubChem, Johns Hopkins Ion Channel Center
